# Bioassay records deposited in PubChem BioAssay by The Scripps Research Institute Molecular Screening Center.
# Sampled rows, rich in hits. Any-hit rate of the full collection: about 1.8%.
# M4 ag: agonists of human muscarinic M4 receptor (CHRM4); AID 624127; 360,000 compounds, 0.14% hits; activation, % at 3 µM; CHO-K1 hM4/Gqi5, Fluo-8 calcium fluorescence; vehicle 0%, full acetylcholine response 100%; P08173;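 active means activation above the run mean over all test wells plus 3 SD, cut at about 32% in these data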;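 further: peak over basal fluorescence ratio per well then scaled between controls; 0% = DMSO wells and 100% = acetylcholine at EC100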
# M5 PAM: potentiates acetylcholine response at human M5 receptor; P08912; CHO-K1 hM5, Fluo-8 calcium, ACh EC20 PAM; 0% = ACh EC20, 100% = ACh EC100; activation, % at 3 µM; 360,000 compounds, 0.3% hits;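 active means activation above the run cutoff, the mean activation of all test compounds plus 3 SD, cut at about 18% in these data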
# Target sequence (P08912 whole entry, looked up): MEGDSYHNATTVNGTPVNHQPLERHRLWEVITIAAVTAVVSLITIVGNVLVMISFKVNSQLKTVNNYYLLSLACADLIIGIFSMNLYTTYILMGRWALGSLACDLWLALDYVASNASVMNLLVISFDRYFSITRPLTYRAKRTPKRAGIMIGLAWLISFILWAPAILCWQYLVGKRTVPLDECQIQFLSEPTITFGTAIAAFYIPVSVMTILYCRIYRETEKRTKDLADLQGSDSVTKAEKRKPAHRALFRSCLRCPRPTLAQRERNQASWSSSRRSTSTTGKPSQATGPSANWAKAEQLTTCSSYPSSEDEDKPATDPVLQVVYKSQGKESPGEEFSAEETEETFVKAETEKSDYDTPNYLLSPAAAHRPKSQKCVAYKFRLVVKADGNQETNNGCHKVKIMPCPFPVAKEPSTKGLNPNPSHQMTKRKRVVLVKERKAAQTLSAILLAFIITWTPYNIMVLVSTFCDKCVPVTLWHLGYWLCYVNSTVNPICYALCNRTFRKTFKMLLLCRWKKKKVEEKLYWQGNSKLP
#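 System: CHO-K1 cell line with stable human muscarinic M5 receptor expression | Also added: EC20 acetylcholine as agonist stimulus | Compound: One concentration, 3 µM final (nominal) | Timing: Fluo-8 loading 80 min at 37 °C plus 30 min room temperature | Measured by: Fluo-8 calcium dye fluorescence, kinetic read | Read-out basis: % activation, ACh-normalized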
# CHRM5 agonist: CHRM5 agonism in calcium assay | P08912 | 360,000 compounds, 0.19% hits | activation, % at 3 µM | AID 624037 | CHO-K1 hM5 cells, Fluo-8 calcium fluorescence; 0% DMSO wells, 100% maximal acetylcholine response;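 active means activation above the run's mean over test compounds plus 3 SD, cut at about 23% in these data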;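 further: signal is peak over basal fluorescence ratio across the kinetic read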
# CHRM4 PAM: potentiates acetylcholine response at human M4 receptor; P08173; CHO-K1 hM4/Gqi5, Fluo-8 calcium fluorescence, ACh EC20; 0% = ACh EC20, 100% = maximal ACh; activation, % at 3 µM; 360,000 compounds, 0.4% hits; AID 624126;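 active means activation above its plate's cutoff, the mean activation of sample wells plus 3 SD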
# M4 antag: blocks acetylcholine activation of human M4 receptor; P08173; CHO-hM4 cells, ACh EC80, Fluo-8 calcium fluorescence; inhibition, % at 3 µM; 360,000 compounds, 0.73% hits; AID 624125;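 active means inhibition above its plate's cutoff, the mean inhibition of sample wells plus 3 SD, cut at about 27% in these data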;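 further: 0% = acetylcholine EC80 with DMSO and 100% = DMSO without agonist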
# CHRM5 antagonist: CHRM5 antagonism in calcium assay; P08912; CHO-hM5 cells, Fluo-8 calcium fluorescence, ACh EC80; inhibition, % at 3 µM; 360,000 compounds, 0.59% hits;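 active means inhibition above a per-plate cutoff, the mean of that plate's test compounds plus 3 SD, cut at about 27% in these data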;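 further: 0% = acetylcholine EC80 with DMSO and 100% = DMSO without agonist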
# * marks the source's active call; other numbers are inactive results; + = active, no number.
SMILES,M4 ag,M5 PAM,CHRM5 agonist,CHRM4 PAM,M4 antag,CHRM5 antagonist
CCOC(=O)c1ccc(NC(=O)CN2C(=O)CN(C(C)=O)C2=S)cc1,2,-2,3,-7,0,-4
CCCN(Cc1nc2cc(Cl)ccc2c(=O)[nH]1)C(=O)c1ccc(S(=O)(=O)N2CCCC2)cc1,0,9,4,6,-4,10
CC(C)CN(CC(C)C)c1nc(N)c(C#N)c(CC#N)c1C#N,-3,5,-5,28*,-8,-6
COc1ccc(C2CC3(CC(C)(C)NC(=S)N3)Oc3cc(O)cc(C)c32)cc1 (configuration not stated),2,-7,0,-3,-6,10
NNC(=O)CN1C(=O)Nc2ccc(Cl)cc2C1c1ccccc1 (configuration not stated),0,2,-7,-16,45*,4
O=C(NNC1CC(=O)N(c2ccc(Br)cc2)C1=O)c1cccs1 (configuration not stated),2,4,3,16,30*,-6
Cc1c(CC(=O)O)c(=O)oc2c(C)c3occ(-c4ccccc4)c3cc12,-1,-1,-6,-16,46*,13
CCN(CC)CCNC1=NCCn2c1cc1cc(OC)ccc12,0,20*,-10,4,-4,1
COc1cccc(NC(=O)Nc2ccc3nc(C)c(C)nc3c2)c1,9,1,0,3,-2,-1
COC(=O)CCCCCN1C(=O)NC(C2CC2)C(C(=O)OCc2ccccc2)=C1C (configuration not stated),16,-31,4,-6,16,29*
CC(C)(C)N1CCC1CN (configuration not stated),1,1,-2,3,-9,10
c1ccc2c(c1)COc1c3cc4c(cc3nn1-2)OCO4,2,3,0,20*,-17,-8
O=C(CSc1ccccc1)N(c1ccc(Br)cc1)c1nccs1,0,-3,-2,-3,1,6
COCCCNC(=O)C1c2ccccc2Oc2ccccc21,0,-4,-5,-5,2,5
CC1=CC(C)(C)N2C(=O)C(=O)c3cc(OC(=O)c4ccco4)cc1c32,20,-12,36*,-11,-1,9
CCN(CC)CCCN(C(=O)c1cccs1)c1nc(-c2ccc(OC)cc2)cs1,5,-17,-6,-21,20,9
FC(F)Sc1ccc(NC(=S)NCC2CCCCC2)cc1,7,-17,1,-24,12,40*
OC1(c2ccccn2)COc2ccccc2O1 (configuration not stated),1,5,0,8,-19,0
Cc1oc(S(=O)(=O)N2CCCCC2)cc1NC(=O)Nc1ccccc1,14,-7,3,-19,-8,12
Cc1cccc(OCCCc2c(C)n[nH]c2C)c1,4,3,4,7,1,-2
COc1ccc(N(CC(=O)NCc2ccc(C)cc2)S(=O)(=O)c2c(C)noc2C)cc1,0,4,-6,0,5,2
CSC1=NSC2=NC(=O)/C(=C\c3coc4ccccc4c3=O)C(=N)N12,25,-13,27*,-17,27*,26
Cc1ccc(C(C)NC(=O)/C(C#N)=C\c2c(C)[nH]c3ccccc23)cc1 (configuration not stated),21,-7,27*,5,7,10
COc1cccc(/C=C/C(=O)OCC(=O)c2c[nH]c3ccccc23)c1,18,-28,-2,-4,-2,9
CCCn1nc(C(=O)OCC(=O)Nc2ccc(C)cc2)c2ccccc2c1=O,-1,15,1,14,-7,10
SMILES,M4 ag,M5 PAM,CHRM5 agonist,CHRM4 PAM,M4 antag,CHRM5 antagonist
CCCn1c(SCC(=O)N2CC(=O)Nc3ccccc32)n[nH]c1=O,0,4,5,5,1,10
CCOC(=O)N1CCN(C(=O)CCNS(=O)(=O)c2ccc(C)c(C)c2)CC1,1,-3,-4,4,-27,4
O=[N+]([O-])c1cnc(Sc2ccncn2)c([N+](=O)[O-])c1,3,-1,3,-3,-8,-4
Cn1c(=O)c2nc(NCc3ccccc3)cnc2n(C)c1=O,1,2,4,1,-1,-1
O=C(CCc1nnc2n(CCc3ccccc3)c(=O)c3ccccc3n12)NCCCN1CCCCC1,8,3,-6,-13,37*,-6
O=C(NCCCn1ccnc1)C(=O)NCC(c1ccco1)N1CCN(c2ccccc2)CC1 (configuration not stated),2,0,-1,-6,33*,4
Cc1cnc(C(=O)OCC(=O)N2c3ccccc3NC(=O)C2(C)C)cn1,1,3,-1,-1,1,2
CCC1(c2ccc(F)cc2)NC(=O)N(CC(=O)N2c3ccccc3NC(=O)CC2C)C1=O (configuration not stated),1,2,0,7,-7,-2
Cc1cccc(NC(=O)c2ccc(OCc3c(C)noc3C)cc2)c1,3,2,-5,-5,7,1
CCOC(=O)C1CCCN(C(=O)c2cccc3ccccc23)C1 (configuration not stated),0,-2,-1,-6,14,8
COc1ccc2c(c1)CCc1cn3nc(C)cc3nc1-2,-1,19*,-5,9,-22,-12
CCCN1CCN(C(=O)c2ccc(S(=O)(=O)N(C)c3ccccc3OC)cc2)CC1,4,-2,-2,-3,-12,1
CCN(CC)CCCOC(=O)C(c1ccccc1)c1ccccc1,2,-24,-6,-15,91*,98*
Cc1csc(NC(=O)CSc2nccn2C)n1,0,1,-2,1,-11,-9
Nc1nc(N)c(N=O)c(Nc2cccc(Cl)c2)n1,7,-1,45*,5,-9,-7
CSc1ccc(/C=N/NC(=O)CN2CCN(Cc3ccc(Cl)cc3)CC2)cc1,2,-1,-2,-17,35*,1
CC(Sc1cnccn1)C(=O)O (configuration not stated),22,-15,-2,-9,7,32*
COc1cc(CNCCc2c[nH]c3ccccc23)ccc1OCc1ccc(F)cc1,47*,-4,7,-2,47*,12
CCN1CCN(CCn2c(=S)[nH]c3cc4c(cc3c2=O)OCO4)CC1,0,-19,-6,-8,6,29*
C=CCn1c(SCC(=O)Nc2cc(Cl)ccc2C(=O)O)nc2sc(C)c(C)c2c1=O,1,12,-2,4,-12,0
Cc1cc(C)nc(-n2nc(C)c(Sc3ccc(F)cc3)c2N)n1,2,7,3,23*,3,1
